Assay results published in PMC7877830 (Clinical and Translational Science, 2020).
pIC50: −log10 of the molar value. Values joined by “and” are separate entries in the source; they are usually repeats but may differ in a detail not shown here. Equal entries are not always repeated. Where two headings read alike, the source gives them in different places.

Key:
OATP1B3 [1] = conditions: read-out: Km for OATP1B3; cited from earlier work
OATP1B1/1B3 [2] = assay type: in vivo, human; conditions: for AUC0–16 of endogenous biomarker / AUC0–48 of endogenous biomarker / Cmax of endogenous biomarker: geometric mean (mean, %CV); for AUC0–16 ratio relative to baseline / AUC0–48 ratio relative to baseline / Cmax ratio relative to baseline: point estimate (90% CI)
Summary of the method: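 Healthy volunteers in a crossover each got a single fasting 300/120 mg dose of formulation A, B or C. Plasma (K2EDTA, stored −20 °C) drawn predose and up to 48 h. Cmax, AUC0–16 and AUC0–48 derived noncompartmentally by linear trapezoid. Predose level served as baseline; baseline AUC = baseline concentration × interval. Ratios to baseline given with 90% CI; mixed model compared A or B with C.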

OATP1B1 [3] = conditions: read-out: Km for OATP1B1; cited from earlier work
OATP1B1/1B3 [4] = conditions: n = 56; across different ethnicities; cited from earlier work
[5] = cited from earlier work
OATP1B1 [6] = conditions: read-out: OATP1B1 IC50, cited from earlier work
OATP1B3 [7] = conditions: read-out: OATP1B3 IC50; in vitro; cited from earlier work
[8] = cited from earlier work; remark: listed apart in the source
[9] = assay type: in vivo, human; conditions: for AUC(0-t) / Cmax: human, plasma, oral; for Cmax: geometric mean (mean, %CV), healthy subjects
Summary of the method: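 Phase I single-dose complete crossover in healthy subjects, randomised to two test formulations and a reference formulation. Dosed 300/120 mg fasting in the morning, with at least 5 days washout; subjects confined ~4 days on standardized meals. Plasma (K2EDTA, stored −20 °C) sampled predose to 48 h and extracted liquid-liquid with deuterated internal standards. Calibration ~0.200–100 ng/mL; high range ~85.0–10,000 (GLE) or ~85.0–1,050 ng/mL (PIB). Noncompartmental, linear-trapezoidal analysis; BLQ set to zero.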

OATP1B1 [10] = conditions: as per the FDA guidance; unbound concentration in hepatic portal vein; cited from earlier work
OATP1B3 [11] = conditions: as per the FDA guidance; unbound concentration in hepatic portal vein; cited from earlier work
[12] = cited from earlier work; remark: listed apart in the source
[13] = after GLE/PIB 300/120 mg Formulation A
[14] = after GLE/PIB 300/120 mg Formulation B
[15] = after GLE/PIB 300/120 mg Formulation C
[16] = AUC0–16, geometric mean (mean, %CV), GLE/PIB 300/120 mg Formulation A
[17] = AUC0–16, geometric mean (mean, %CV), GLE/PIB 300/120 mg Formulation B
[18] = AUC0–16, geometric mean (mean, %CV), GLE/PIB 300/120 mg Formulation C
[19] = AUC0–48, geometric mean (mean, %CV), GLE/PIB 300/120 mg Formulation A
[20] = AUC0–48, geometric mean (mean, %CV), GLE/PIB 300/120 mg Formulation B
[21] = AUC0–48, geometric mean (mean, %CV), GLE/PIB 300/120 mg Formulation C
[22] = single dose GLE/PIB 300/120 mg Formulation A, fasting
[23] = single dose GLE/PIB 300/120 mg Formulation B, fasting
[24] = single dose GLE/PIB 300/120 mg Formulation C (reference), fasting

AUC0–16 of endogenous biomarker (OATP1B1/1B3 [2]; [13]) | AUC0–48 of endogenous biomarker (OATP1B1/1B3 [2]; [13]) | Cmax of endogenous biomarker (OATP1B1/1B3 [2]; [13]) | AUC0–16 of endogenous biomarker (OATP1B1/1B3 [2]; [14]) | AUC0–48 of endogenous biomarker (OATP1B1/1B3 [2]; [14]) | Cmax of endogenous biomarker (OATP1B1/1B3 [2]; [14]) | AUC0–16 of endogenous biomarker (OATP1B1/1B3 [2]; [15]) | AUC0–48 of endogenous biomarker (OATP1B1/1B3 [2]; [15]) | Cmax of endogenous biomarker (OATP1B1/1B3 [2]; [15]) | AUC0–16 ratio relative to baseline (OATP1B1/1B3 [2]; [13]) | AUC0–48 ratio relative to baseline (OATP1B1/1B3 [2]; [13]) | Cmax ratio relative to baseline (OATP1B1/1B3 [2]; [13]) | AUC0–16 ratio relative to baseline (OATP1B1/1B3 [2]; [14]) | AUC0–48 ratio relative to baseline (OATP1B1/1B3 [2]; [14]) | Cmax ratio relative to baseline (OATP1B1/1B3 [2]; [14]) | AUC0–16 ratio relative to baseline (OATP1B1/1B3 [2]; [15]) | AUC0–48 ratio relative to baseline (OATP1B1/1B3 [2]; [15]) | Cmax ratio relative to baseline (OATP1B1/1B3 [2]; [15]) | AUC(0-t) [9, 16] | Structure (SMILES) | half-life [8] | further results
8.98 (9.10, 16) ng·h/mL | 25.4 (25.6, 12) ng·h/mL | 0.726 (0.740, 21) ng/mL | 11.7 (11.9, 23) ng·h/mL | 28.2 (28.5, 18) ng·h/mL | 1.19 (1.24, 26) ng/mL | 13.2 (13.3, 16) ng·h/mL | 30.3 (30.6, 13) ng·h/mL | 1.44 (1.48, 23) ng/mL | 0.97 (0.89 to 1.06) | 0.91 (0.85 to 0.97) | 1.25 (1.12 to 1.41) | 1.25 (1.18 to 1.32) | 1.01 (0.96 to 1.06) | 2.05 (1.81 to 2.32) | 1.39 (1.29 to 1.51) | 1.07 (1.02 to 1.13) | 2.44 (2.11 to 2.82) | – | CC1=C(CCC(=O)O)c2cc3nc(cc4[nH]c(cc5[nH]c(cc1n2)c(CCC(=O)O)c5C)c(CCC(=O)O)c4C)C(CCC(=O)O)=C3C [CP‐I, coproporphyrin (CP)‐I] | – | Km (OATP1B3 [1]): 3.95 µM; baseline plasma concentration (OATP1B1/1B3 [2]; mean and SD, predose, all study periods): 0.59 ± 0.09 ng/mL and 0.90 ± 0.14 nM; Km (OATP1B1 [3]): 0.13 µM; baseline plasma concentration, previously reported range (OATP1B1/1B3 [4]): 0.5 to 1.5 nM
1.20 (1.22, 19) ng·h/mL | 3.32 (3.44, 23) ng·h/mL | 0.104 (0.105, 16) ng/mL | 1.07 (1.24, 73) ng·h/mL | 2.77 (3.44, 41) ng·h/mL | 0.113 (0.116, 25) ng/mL | 1.23 (1.30, 36) ng·h/mL | 2.87 (3.23, 41) ng·h/mL | 0.115 (0.119, 26) ng/mL | 0.94 (0.84 to 1.06) | 0.86 (0.82 to 0.95) | 1.31 (1.18 to 1.46) | 0.96 (0.85 to 1.08) | 0.90 (0.80 to 1.01) | 1.34 (1.18 to 1.53) | 1.01 (0.86 to 1.20) | 0.79 (0.60 to 1.03) | 1.49 (1.24 to 1.78) | – | CC1=C(CCC(=O)O)c2cc3nc(cc4[nH]c(cc5[nH]c(cc1n2)c(C)c5CCC(=O)O)c(CCC(=O)O)c4C)C(CCC(=O)O)=C3C [CP‐III] | – | –
– | – | – | – | – | – | – | – | – | – | – | – | – | – | – | – | – | – | 344 ng·h/mL | CC(C)(C)[C@@H]1NC(=O)O[C@@H]2CCC[C@H]2OC/C=C/C(F)(F)c2nc3ccccc3nc2O[C@@H]2C[C@@H](C(=O)N[C@]3(C(=O)NS(=O)(=O)C4(C)CC4)C[C@H]3C(F)F)N(C2)C1=O [GLE, glecaprevir] | about 6 hours | fu,p (fraction of unbound inhibitor in plasma) [5]: 0.025; pIC50 (OATP1B1 [6]; in vitro): 7.77; pIC50 (OATP1B3 [7]): 7.19; share of exposure observed in the first 16 hours postdose ([9]; across formulations): 94–97%; exposures (Cmax, AUC0–16, AUC0–48) lower relative to reference formulation C ([9]; formulation A, fasting): ~ 80%; exposures (Cmax, AUC0–16, AUC0–48) lower relative to reference formulation C ([9]; formulation B, fasting): ~26%; AUC(0-t) [9, 17]: 1330 ng·h/mL; AUC(0-t) [9, 18]: 1800 ng·h/mL; AUC(0-t) [9, 19]: 367 ng·h/mL; AUC(0-t) [9, 20]: 1370 ng·h/mL; AUC(0-t) [9, 21]: 1850 ng·h/mL; Cmax [9, 22]: 88.5 ng/mL; Cmax [9, 23]: 330 ng/mL; Cmax [9, 24]: 444 ng/mL; OATP1B1 R value (OATP1B1 [10]): 5.5; OATP1B3 R value (OATP1B3 [11]): 2.2
– | – | – | – | – | – | – | – | – | – | – | – | – | – | – | – | – | – | 546 ng·h/mL | COC(=O)N[C@H](C(=O)N1CCC[C@H]1c1nc2cc([C@H]3CC[C@H](c4cc5nc([C@@H]6CCCN6C(=O)[C@@H](NC(=O)OC)[C@@H](C)OC)[nH]c5cc4F)N3c3cc(F)c(N4CCC(c5ccc(F)cc5)CC4)c(F)c3)c(F)cc2[nH]1)[C@@H](C)OC [PIB, pibrentasvir] | ~13 h | RB (blood-to-plasma concentration ratio) [12]: 0.62; pIC50 (OATP1B1 [6]; in the presence of 4% bovine serum albumin): 5.89; exposures lower relative to reference formulation C ([9]; formulations A and B, fasting): 28–49%; AUC(0-t) [9, 17]: 514 ng·h/mL; AUC(0-t) [9, 18]: 977 ng·h/mL; AUC(0-t) [9, 19]: 658 ng·h/mL; AUC(0-t) [9, 20]: 622 ng·h/mL; AUC(0-t) [9, 21]: 1170 ng·h/mL; Cmax [9, 22]: 86.8 ng/mL; Cmax [9, 23]: 83.7 ng/mL; Cmax [9, 24]: 163 ng/mL; OATP1B1 R value (OATP1B1 [10]): 1.4
